{"source": "paper PMC4427841", "about": "(British journal of haematology, 2010)", "key": {"[1]": {"system": "proteasome", "conditions": "ref Chauhan, et al 2005; cited from earlier work"}, "[2]": {"system": "CT-L proteasome activity", "conditions": "MTD doses (0.7 mg/m^2), other clinical trials; cited from earlier work"}, "[3]": {"system": "Factor VIII-positive cells in xenografted MM.1S tumors", "experiment": "IHC Factor VIII staining", "assay_type": "in vivo, CB-17 SCID mice", "conditions": "vs vehicle alone, tumors harvested Day 21", "outline": "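Xenograft-bearing mice received vehicle or 0.15 mg/kg i.v. twice weekly for three weeks. MM.1S tumors were harvested 3h after the last dose (Day 21), and paraffin-embedded sections were immunostained for Factor VIII as an angiogenesis marker. The images shown are representative of two mice per treatment.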"}, "[4]": {"system": "proteasome", "conditions": "rats, single dose 0.15 mg/kg; ref Chauhan, et al 2005; cited from earlier work"}, "[5]": {"target": "20S proteasome chymotrypsin-like (CT-L, β5) activity (Homo sapiens, UniProt P28074)", "assay_type": "in vivo, CB-17 SCID mice bearing human MM.1S tumors", "conditions": "MM1.S, iv, read-out: CT-L proteasome activity inhibition in tumors, tumor, 24h after a single treatment, 0.15 mg/kg i.v."}, "[6]": {"system": "CHOP/GADD153, phospho-eIF2α, Bip, Hsp70 in xenografted MM.1S tumors", "experiment": "Immunoblot of ER stress proteins in tumor lysates", "assay_type": "in vivo, CB-17 SCID mice", "conditions": "tumors harvested 3h after last dose (Day 21)"}, "[7]": {"experiment": "Tolerability in efficacy study", "assay_type": "in vivo, CB-17 SCID mice", "conditions": "0.15 mg/kg i.v. twice a week for three weeks"}, "[8]": {"system": "caspase-3 activation / PARP cleavage in xenografted MM.1S tumors", "experiment": "In situ detection of apoptosis and immunoblot", "assay_type": "in vivo, CB-17 SCID mice", "outline": "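Xenograft-bearing mice were treated i.v. with 0.15 mg/kg or vehicle twice weekly for three weeks. Tumors were harvested on Day 21, either 3h after the last dose (immunoblot) or at endpoint (IHC). For in situ staining, apoptotic cells were identified by cleaved caspase-3. Tumor lysates (three mice per group) were immunoblotted for PARP, cleaved caspase-3 and GAPDH, using HRP-conjugated secondary antibodies and ECL detection.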"}, "[9]": {"system": "20S proteasome CT-L, C-L, and T-L activities", "experiment": "Ex vivo 20S proteasome activities", "assay_type": "in vivo, CB-17 SCID mice bearing human MM.1S tumors", "conditions": "for inhibition of all three proteasome activities in tumor: approximately", "outline": "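Male CB-17 SCID mice (4-6 wk) carrying s.c. flank MM.1S xenografts (5.0 × 10^6 cells) were dosed i.v. at ∼200-300 mm3 with 0.15 mg/kg once (D1) or three times (D1, D4, D8), or with vehicle (2% DMSO in 5% Solutol). Euthanasia at 10 min, 1, 4, 24h. Homogenates used 20 μg protein in HEPES/EDTA pH 8.0 buffer with 60 μM fluorogenic substrate (Bz-VGR-AMC for T-L) and 0.05% SDS for CT-L/C-L. Reported as % inhibition vs vehicle; mean ± SD, n = 3.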"}, "[10]": {"system": "MM.1S tumors", "experiment": "Human plasmacytoma xenograft efficacy study", "assay_type": "in vivo, CB-17 SCID mice", "conditions": "0.15 mg/kg i.v. twice a week for three weeks", "outline": "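Male CB-17 SCID mice (4-6 wk) were given 5.0 × 106 MM.1S cells s.c. in the flank in serum-free RPMI. They then received 0.15 mg/kg i.v. or vehicle (2% DMSO/98% of 5% Solutol) twice weekly for three weeks (D1, D4, D8, D11, D15, D18); n=5 per group. Tumors were measured with calipers every third day, and volume was calculated as V = 0.5 a × b2. Mean ± SD; Student's t test, P < 0.05.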"}, "[11]": {"conditions": "tumors, single dose 0.15 mg/kg i.v."}}, "note": "“And” between values parts separate entries of the source, which are not always exact repeats. Equal entries are not always repeated. “Also recorded” adds a separate entry of the source.", "data": [{"compound": "CC(C)C[C@H](NC(=O)[C@H](Cc1ccccc1)NC(=O)c1cnccn1)B(O)O", "note": "[bortezomib]", "values": [{"measurement": "time for recovery of proteasome activity in blood", "setting": "[1]", "result": "≥ 48", "unit": "h"}]}, {"compound": "C[C@@]12OC(=O)[C@]1([C@@H](O)[C@@H]1C=CCCC1)NC(=O)[C@@H]2CCCl", "note": "[NPI-0052, marizomib]", "values": [{"measurement": "inhibition of CT-L proteasome activity at MTD doses", "setting": "[2]", "result": "Complete inhibition"}, {"measurement": "neuropathy or myelosuppression at MTD doses", "setting": "[2]", "result": "without evidence of neuropathy or myelosuppression"}, {"measurement": "Factor VIII-positive cells in tumor sections", "setting": "[3]", "result": "dramatically decreased"}, {"measurement": "time for recovery of proteasome inhibition in PWB", "setting": "[4]", "result": "≤ 7", "unit": "days"}, {"measurement": "inhibition at 0.15 mg/kg", "setting": "[5]", "result": 60, "unit": "%"}, {"measurement": "endoplasmic stress-response proteins in tumor lysates", "setting": "[6]", "result": "upregulation of CHOP/GADD153, phospho-eIF2α, Bip, and Hsp70"}, {"measurement": "toxicity (body weight, overall appearance)", "setting": "[7]", "result": "not associated with any toxicity"}, {"measurement": "PARP cleavage in tumor lysates", "setting": "[8]; tumors harvested 3h after last treatment (Day 21)", "result": "robust cleavage"}, {"measurement": "caspase-3 positive cells in tumor sections", "setting": "[8]; tumors harvested day 21, vs untreated control mice", "result": "increased numbers of caspase-3 positive cells"}, {"measurement": "time to onset of inhibition of all three proteasome activities", "setting": "[9]; PWB, liver, spleen, lung, kidney, single dose 0.15 mg/kg i.v.", "result": "≤ 10", "unit": "min"}, {"measurement": "time for proteasome activities to return to baseline", "setting": "[9]; all tissues examined except PWB and tumors, single dose", "result": "≤ 24", "unit": "h"}, {"measurement": "inhibition of proteasome activity in brain", "setting": "[9]; brain tissue, any time point after single or three doses, 0.15 mg/kg i.v., 0.15 mg/kg", "result": "does not inhibit; also recorded: no significant inhibition"}, {"measurement": "time for recovery of all three proteasome activities", "setting": "[9]; liver, kidney, lung, spleen, after three doses", "result": "≤ 24", "unit": "h"}, {"measurement": "inhibition of all three proteasome activities in most tissues", "setting": "[9]; most tissues, without significant toxicity", "result": "greater than 70%"}, {"measurement": "duration of proteasome inhibition", "setting": "[9]; other organs (lung, liver, spleen, kidney)", "result": "< 24", "unit": "h"}, {"measurement": "inhibition of all three proteasome activities in tumor", "setting": "[9]; 24h post single dose", "result": "25-60%"}, {"measurement": "inhibition of all three proteasome activities in tumor", "setting": "[9]; 24h post third dose", "result": "70-80%"}, {"measurement": "duration of proteasome inhibition", "setting": "[9]; tumors and PWB", "result": "> 24", "unit": "h"}, {"measurement": "inhibition of all three proteasome activities", "setting": "[9]; tumors, PWB and other tissues except brain, within 10 mins following the third dose, 0.15 mg/kg i.v.", "result": "65-90%"}, {"measurement": "time of maximal inhibition of proteasome activities in tumors", "setting": "[9]; [11]", "result": 24, "unit": "h"}, {"measurement": "time to onset of inhibition of proteasome activities in tumors", "setting": "[9]; [11]", "result": "≤ 1", "unit": "h"}, {"measurement": "day on which anti-MM activity (delay in tumor growth) was first evident", "setting": "[10]", "result": "7 days and 5 to 7 days"}, {"measurement": "tumor growth relative to vehicle-treated control", "setting": "[10]", "result": "significantly decreased tumor growth"}]}]}
